Assay results: PubChem BioAssay AID2097 (Broad Institute, 2009)
In all, about 300,000 compounds went through this assay and about 120 (0.04%) were called active.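 The calls were made as follows: active = more than half of replicate wells score below -50%, meaning over 50% inhibition versus plate controls; inconclusive = some replicates but at most half score below -50%; inactive = no replicate scores below -50%.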 For the sample, actives were picked, then their nearest neighbours and some compounds at random.

The molecules below were run against Glycogen synthase kinase-3 beta (Homo sapiens) (UniProt P49841) (assay: human GSK3beta kinase inhibitors, primary screen, biochemical, cell-free homogeneous, HTS (AID 2097;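 also: 0% = median DMSO wells and -100% = median GW8510 positive control wells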)). Conditions: GST-GSK3beta kinase, ADP-Glo luminescence, 60 min; at 10 µM; stronger effect = lower value.
Glycogen synthase kinase-3 beta (Homo sapiens), sequence (P49841 whole entry, looked up): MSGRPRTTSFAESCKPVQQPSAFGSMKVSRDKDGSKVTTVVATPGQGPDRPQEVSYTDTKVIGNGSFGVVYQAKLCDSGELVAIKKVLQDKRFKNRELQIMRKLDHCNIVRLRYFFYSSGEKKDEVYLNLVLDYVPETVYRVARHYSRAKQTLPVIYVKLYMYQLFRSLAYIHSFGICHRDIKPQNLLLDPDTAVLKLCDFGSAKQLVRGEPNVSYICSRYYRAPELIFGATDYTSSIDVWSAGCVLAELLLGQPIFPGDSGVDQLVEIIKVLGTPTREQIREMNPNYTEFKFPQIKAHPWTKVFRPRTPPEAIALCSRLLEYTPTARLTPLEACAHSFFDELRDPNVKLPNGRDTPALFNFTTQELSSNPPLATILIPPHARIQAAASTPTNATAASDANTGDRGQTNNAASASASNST
Method in brief: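 Assay system: GST-tagged human GSK3beta kinase, cell-free; Input: 1.6 ng GSK3beta; Medium: Tris/MgCl2 kinase buffer; Timing: 60 min enzyme reaction, room temperature; Signal: ADP-Glo luminescence quantifying ADP generated by kinase; Evaluation: score relative to plate controls; Benchmarks: DMSO neutral wells and GW8510 at 20 µM as positive.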

Activity score (negative = inhibition), inactive:
O=C(NCCNc1ccc([N+](=O)[O-])cc1Cl)c1ccccc1F -5.43%
CCC1(c2ccccc2)NC(=O)N(CC(=O)Nc2ccccc2C(=O)NC2CCCC2)C1=O (stereo not given) 1.66%
O=C(CCN1C(=O)c2ccccc2C1=O)NNC(=O)c1ccc(Cl)cc1Cl 1.29%
Cc1c(CCC(=O)N[C@@H](CC(C)C)C(=O)O)c(=O)oc2c(C)c3oc4c(c3cc12)CCCC4 -23.5%
COC(=O)[C@@H]1C[C@@]2(O)[C@H](O)[C@H](O)[C@H](O)C[C@H]2N1Cc1ccc(C)s1 2.63%
COc1cccc(CCNC(=O)COc2cccc3c2OC(C)(C)C3)c1 1.98%
COc1ccc(-c2ccc(OC(=O)NC3CCS(=O)(=O)C3)cc2)cc1 (stereo not given) 1.32%
CC(C)c1ccc(NC(=O)CCN2C(=O)c3ccc([N+](=O)[O-])cc3C2=O)cc1 -3.13%
O=c1c2c(ncn1Cc1ccccc1)nc1n2CCC1 -1.79%
COc1cc(CN2CCC(n3nccc3NC(=O)CCCc3ccccc3)CC2)ccc1O 1.56%
COc1ccc(C)cc1Nc1n[n+](-c2ccccc2)c(-c2cccc(Cl)c2Cl)s1 1.38%
O=C(N/N=C/c1cccc(O)c1)c1cc2c(ccc3ccccc32)o1 -3.92%
CCNC(=S)N(CCN(CC)CC)Cc1cc2cc3c(cc2[nH]c1=O)OCCO3 1.49%
Cc1csc(NC(=O)CSc2nc(=O)cc(N)n2-c2ccc(F)cc2)n1 1.17%
Cc1nc(SCC(=O)NC2CCCC2)[nH]c(=O)c1C 1.74%
COc1ccc(N(CC(=O)N2CCCCCC2)S(=O)(=O)c2ccccc2)cc1 -4.12%
CC(=O)N1CCN(S(=O)(=O)c2cccc(C(=O)NC3CCC(C)CC3)c2)CC1 (stereo not given) -4.6%
CC(C)Nc1nnc(SC(C)C(=O)N(C)C2CCCCC2)s1 (stereo not given) -10.4%
Cc1ccc(C2=NN(C)c3nc4ccccc4n3C2)cc1 1.54%
CC(=O)c1ccc(NC(=S)N(Cc2ccccc2)C(C)C2CC2)cc1 (stereo not given) -0.731%
CCOc1ccccc1C(=O)NC1CC2CCCC(C1)N2Cc1ccccc1 (stereo not given) 1.55%
COC(=O)c1c(C(=O)OC)c(-c2cccc(C)c2)n2c1CS(=O)C2 (stereo not given) -0.0395%
COc1ccc(Cl)cc1NC(=O)CN(C)C(=O)CCCc1c[nH]c2ccccc12 -0.853%
O=C(CCN1C(=O)C2C3C=CC(C3)C2C1=O)Oc1ccc2ccccc2c1 (stereo not given) 1.85%
CCCCC1S/C(=N/N=C/c2cccs2)NC1=O (stereo not given) 0.416%
COc1ccc(C(=O)Oc2ccc(-c3nnco3)cc2)cc1S(=O)(=O)N1CCOCC1 2.99%
Cc1ccc(C(=O)Nc2nc3ccc(Cl)cc3s2)o1 -1.18%
CN(CC(=O)Nc1ccccc1Cl)C(=O)c1ccccc1SCC(=O)N1CCCC1 -1.62%
CCS(=O)(=O)c1ccc(-c2cccc(NC(=O)c3ccc(Br)o3)c2)nn1 2.73%
O=C(Cc1ccccc1)NCC1OCCc2ccccc21 (stereo not given) 1.24%
CNC(=O)NC(=O)C(OC(=O)c1cccc(S(=O)(=O)N2CCCCC2)c1)c1ccccc1 (stereo not given) 1.44%
C[C@H](NC(=O)c1ccccc1Cl)C(=O)OCCOc1cccc(Cl)c1 -1.48%
CCCN1C2CCCC1CC(NC(=O)c1cccc(OC)c1)C2 (stereo not given) 2.34%
CN(CCNC(=O)c1cc2c(-c3ccccc3F)nn(C)c2s1)C1CCCCC1 -2.3%
COC(=O)c1ccc(CN2C(=O)NC(c3ccccc3)(c3ccccc3)C2=O)o1 -0.96%
CCn1cc(C(=O)N[C@@H](C)C(=O)NCCO)c(=O)c2cc3c(cc21)OCO3 -0.599%
O=[N+]([O-])c1cc([N+](=O)[O-])c(Oc2cc(F)cc(F)c2F)cc1NN1CCCCC1 -1.52%
CC(NC(=O)C1CCCN(S(=O)(=O)c2ccc(-n3cnnn3)cc2)C1)c1ccc(F)cc1 (stereo not given) -1.62%
COc1cc(NC(=O)C2CCN(c3cnccn3)CC2)cc(OC)c1 -0.841%
O=c1[nH]c2ccccc2n2c(-c3ccccc3)nnc12 -0.961%
CCCCN(C(=O)CSCC(=O)Nc1ccc(OC)cc1)c1c(N)n(CCC)c(=O)[nH]c1=O -1.15%
Cc1nnsc1S(=O)(=O)Cc1ccccc1Cl -0.424%
CC(=O)N1c2ccc(S(=O)(=O)N3CCCC(C(=O)Nc4ccc(C)cc4C)C3)cc2CC1C (stereo not given) 0.432%
CCOC(OCC)c1ccc(/C=C\c2nccc(N)n2)cc1 -5.66%
Cc1cccc(CCNS(=O)(=O)c2ccc(S(=O)(=O)NC3CCCC3)cc2)c1 -0.921%
COc1ccc(C)cc1N(C)C(=O)c1coc(=O)c2ccccc12 3.14%
COc1ccc(Cl)cc1NC(=O)C(C)N1CCc2ccccc21 (stereo not given) 0.322%
COC(=O)[C@]1(C)N[C@H](c2ccc(-c3ccc(Cl)c(Cl)c3)cc2)[C@@H]2C(=O)N(C)C(=O)[C@@H]21 -2.15%
Cc1cc(C)c(S(=O)(=O)c2ccccc2)c(OC(=O)c2c(F)cccc2Cl)n1 7.18%
N#Cc1ccccc1Sc1ccccc1C(=O)OCC(=O)NC1CCCCC1 5.54%
Cc1cc(Br)ccc1NC(=O)c1cnc(N2CCN(c3ccccn3)CC2)c2ccccc12 -4.35%
Cc1nnc(NC(=O)CCC(=O)N2CCC(C)CC2)s1 0.523%
Cc1ccc(NC(=O)c2ccc(CSc3ncnc4nc[nH]c34)cc2)c(C)c1 -7.49%
Cc1ccc2nc(NC(=O)CSc3nc(=O)n(CCCN(C)C)c4c3CCC4)sc2c1 2.91%
Cn1c(=O)c(=O)n(C)c2cc(S(=O)(=O)CCC(=O)N3CCCCC3)ccc21 2.02%
CCN(c1ccc2c(c1)OCO2)S(=O)(=O)c1cc(Br)cc2c1N(C(=O)C1CC1)CC2 -2.85%
CCC1(CC)NC(=O)N(CC(=O)OCC(=O)Nc2ccc(C(F)(F)F)cc2)C1=O -0.836%
COC(=O)c1cc2n(n1)CCCNC2=O 2.64%
O=C(NC1CCCC1)C(NS(=O)(=O)c1ccc(Br)s1)c1ccccc1 (stereo not given) -0.275%
O=C(O)c1ccc2c(=O)n3c(nc2c1)/C(=C/c1ccc(OC(F)F)cc1OC(F)F)CC3 -1.21%
COCCNC(=O)C1CCN(S(=O)(=O)c2ccc3c(c2)OCCO3)CC1 -2.22%
O=C(Nc1cccc(F)c1)N1C2CCC1CC(O)(c1cccnc1)C2 (stereo not given) 2.54%
CC(C)NS(=O)(=O)c1ccc(OCC(=O)NC2CCCCCC2)cc1 1.95%
CC(C)NC(=O)c1ccccc1S(=O)c1ccccc1C#N (stereo not given) -1.11%
CC(=O)Nc1nc2c(s1)C(=O)NCC(C)(C)C2 3.79%
